Shown are actives, neighbours in structure and some others; about 3.2% of the full set was active somewhere.
RORA act = RORA (human) activation | P35398 | CHO-K1 Gal4-RORA LBD luciferase reporter, luminescence; percent increase over mock-subtracted basal signal | activation, % at 10 µM | 65,000 compounds, 1.5% hits | AID 560;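 active = activation above the mean of all tested compounds plus 3 SD, cut at about 49% in these data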
SF1 activator = activators of human nuclear receptor SF-1. AID 522. activation, % at 10 µM. CHO-K1 Gal4-SF-1 LBD luciferase reporter; % increase over DMSO SF-1-specific signal. 65,000 compounds, 1.9% hits;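 active = activation above the mean activation of all tested compounds plus 3 SD, cut at about 50% in these data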
Target sequence (Q13285 whole entry, looked up, the tested form may be a part): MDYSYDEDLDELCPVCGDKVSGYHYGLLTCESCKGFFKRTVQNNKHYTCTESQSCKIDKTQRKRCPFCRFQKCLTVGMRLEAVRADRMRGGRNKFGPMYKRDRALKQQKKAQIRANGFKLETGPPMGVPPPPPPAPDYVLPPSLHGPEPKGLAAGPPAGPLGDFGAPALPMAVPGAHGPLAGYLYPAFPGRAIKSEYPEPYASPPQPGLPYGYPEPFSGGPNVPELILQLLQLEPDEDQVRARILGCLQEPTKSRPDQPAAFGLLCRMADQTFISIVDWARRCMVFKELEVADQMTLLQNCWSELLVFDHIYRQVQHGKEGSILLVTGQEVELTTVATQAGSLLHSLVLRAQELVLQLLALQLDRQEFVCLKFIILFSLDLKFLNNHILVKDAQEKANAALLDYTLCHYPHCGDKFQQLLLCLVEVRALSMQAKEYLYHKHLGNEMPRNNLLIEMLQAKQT
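Test system: CHO-K1 cells co-transfected with Gal4 DBD–human SF-1 LBD, 5xGal4 luciferase reporter. Quantity: 4,000 cells per well. Compound: 10 µM only. Incubation: compound added 1 h post-seeding, 20 h exposure at 37 °C, 5% CO2. Detection: SteadyLite luciferase luminescence. Replication: one test per compound.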
BAP1 block = inhibitors of human BAP1 deubiquitinase; recombinant BAP1, Ub-AMC hydrolysis fluorescence kinetic; active compounds read low; activity remaining (% of control), % at 20 µM; 72,000 compounds, 0.48% hits;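 active = activity remaining at or below 50% of control, provided the compound also passes the data quality filters; inactive = the rest, including low values that fail the filters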
JNK3 inh = JNK3 (human) kinase inhibition; purified JNK3 kinase activity, HTS; inhibition, % at 8 µM; 60,000 compounds, 0.61% hits; AID 746; in the data active = inhibition above about 17%
Ec RNAP inh = inhibitors of Escherichia coli RNA polymerase; P0A8V2; E. coli RNA polymerase, fluorescence transcription assay; inhibition, %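 (tested at 10 µM)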; 62,000 compounds, 0.2% hits; AID 559; in the data active = inhibition above about 20%
Each line names hits and unclear results; the compound was inactive in the other large screens.

Cc1occc1C(=O)Nc1nnc(C(F)(F)F)s1	none
CCOC(=O)Cc1csc(NC(=O)c2cccs2)n1	none
COc1ccc2c(c1OC)C(=O)OC2Nc1nccs1 (stereo not drawn)	none (no result: RORA act, SF1 activator, JNK3 inh, Ec RNAP inh)
O=C(Nc1nnc(C23CC4CC(CC(C4)C2)C3)s1)c1ccco1	RORA act 91 (no result: Ec RNAP inh)
COC(=O)c1sccc1NC(=O)c1cccnc1	none
CC(C)C(=O)Nc1cccc(-c2nc3ccccc3o2)c1	SF1 activator 52
CN(C)C=NC(=O)/C(C#N)=C1\CCc2ccccc2N1	JNK3 inh 47.5 (not shown: BAP1 block)
CSCCC(Nc1ncnc2sc3c(c12)CCCC3)C(=O)O (stereo not drawn)	none (no result: RORA act, SF1 activator, JNK3 inh, Ec RNAP inh)
COc1ccc(CNC(=O)c2cnn3c(C(F)F)cc(C)nc23)cc1OC	JNK3 inh 24
N#CCCn1nnc2ccccc21	none
Clc1ccccc1OCc1nc(-c2ccncc2)no1	RORA act 54, SF1 activator 92
CC(C)(C)c1nnc(NC(=O)c2cccs2)s1	none (no result: RORA act, SF1 activator, JNK3 inh, Ec RNAP inh)
COc1ccc(N=CC2=C(O)CC(C)(C)CC2=O)cc1	SF1 activator 87.2
Cc1ccc(-c2nnc(SCC(=O)N3CCCC3)o2)cc1C	RORA act 57.8
Cc1cccc(-n2nnc(C(=O)Nc3ccc(F)cc3)c2N)c1	RORA act 82.5, SF1 activator 99.7
CCCCn1c(NC(C)=O)c(C#N)c2nc3ccccc3nc21	none
O=C(NCCc1ccccc1)c1cc(-c2ccco2)on1	RORA act 69, SF1 activator 86
CS(=O)(=O)NCc1ccc(C(=O)NCCOc2ccccc2)cc1	none
O=C(Nc1ccccc1)N1CCn2c1nc1ccccc12	none
Cc1ccc(OCc2ccc(C(=O)N3CCOCC3)cc2)cc1C	RORA act 52
Cc1ccc(-n2c(C)nc3oc4ccccc4c(=O)c3c2=O)cc1	RORA act 68 (no result: Ec RNAP inh)
Cc1cc(Cl)cc2c1NC(=O)[C@]21[C@@H]2C(=O)N(Cc3ccccc3)C(=O)[C@@H]2[C@@H]2CCCN21	Ec RNAP inh 33
C=CCn1c(-c2ccccc2)c[nH]c1=S	SF1 activator 53
COc1ccc(CCNC(=O)CN(c2ccccc2OC)S(C)(=O)=O)cc1	none
N#Cc1c(N)nc2c(c1-c1ccco1)CCCCC2	JNK3 inh 32 (not shown: BAP1 block, Ec RNAP inh)
CC(C)CC(=O)Nc1ccc(-c2cn3ccsc3n2)cc1	RORA act 51.5, SF1 activator 52.3 (no result: Ec RNAP inh)
COc1cc(CN2CCN(c3cccc(C)c3C)CC2)cc(OC)c1O	none (no result: Ec RNAP inh)
CC(=NCCCn1ccnc1)C1=C(O)c2ccccc2C1=O	JNK3 inh 29.2
Cc1ccccc1-n1nc(C)c2cc(C(=O)NCc3cccnc3)sc21	JNK3 inh 57.0
CC(C)(C)C(=O)NC(C(N)=O)=C(Cl)Cl	none (no result: Ec RNAP inh)
O=C1C(=O)N(Cc2cccnc2)C(c2ccccn2)/C1=C(/O)c1ccc(Br)cc1 (stereo not drawn)	none
O=C1C(C=NCc2ccccn2)=C(O)c2ccccc21	SF1 activator 55
Cc1ccc(-n2c(CNc3ccc(F)cc3)nnc2SCC(=O)NCc2ccco2)cc1	none
O=C(Nc1cnc2ccccn2c1=O)c1ccc(F)cc1	SF1 activator 60
CCOC(=O)c1[nH]c(C)c(C(=O)Nc2ccccc2F)c1C	RORA act 110.5, SF1 activator 82.6
Cc1cc(OCCN2CCOCC2)nc2ccccc12	Ec RNAP inh 30.4
c1ccc(-c2noc(CN3CCN(c4ccccc4)CC3)n2)cc1	none
CCOC(=O)c1nnn(-c2nonc2N)c1CSc1ccc(C)cc1	none
Cc1ccc(NC(=O)NCCN2C(=O)C3C4C=CC(C4)C3C2=O)cc1 (stereo not drawn)	RORA act 74, SF1 activator 98
O=C(NCc1ccccc1)c1cc(-c2ccco2)on1	none
O=C(Nc1cccnc1)c1ccc(NC(=O)c2ccco2)cc1	none
CCCC(=O)N(Cc1cc2cc(C)ccc2[nH]c1=O)c1ccccc1OC	none
CCOC(=O)C1=C(C)NC(C)=C(C(=O)OCC)C1c1cc2ccc(C)cc2[nH]c1=O	none
Cc1nnc(NC(=O)c2ccco2)s1	none
CCO/C(C)=N/n1c2nc3ccccc3nc2c2c(=O)n(CC(C)C)c(C)nc21	none (no result: Ec RNAP inh)
COC(=O)c1ccc(NC(=O)CN2CCN(S(=O)(=O)c3cc(Cl)ccc3OC)CC2)cc1	none
O=C(O)CCc1ccc(-c2ccccc2)n1CC(=O)O	none (no result: JNK3 inh)
Cc1occc1C(=O)Nc1cc(C(C)(C)C)on1	RORA act 64
O=C(CSc1nnc(-c2ccccc2Cl)o1)N1CCCCC1	RORA act 65.2
CN(C)c1ccc(-n2cc3c(=O)n(C)c(=O)n(C)c3c2)cc1	RORA act 48.7
CCN(CC)c1ccc(NC(=O)c2ccccc2F)cc1	RORA act 70, SF1 activator 74
O=C(Nc1ccc(Cl)c(Cl)c1)N1CC=CCC1	RORA act 58, SF1 activator 55 (no result: Ec RNAP inh)
CC1(C)CC(=O)C(C=Nc2ccc3c(c2)OCO3)=C(O)C1	RORA act 65.4, SF1 activator 72.4
OC(COc1ccc2ccccc2c1)Cn1ccnc1 (stereo not drawn)	none
Cc1cnc(NC(=O)CSc2nnc(COc3c(C)cccc3C)o2)s1	none
O=C(NC1CCCC1)C1CCCN1C(=O)Nc1ccccc1Cl (stereo not drawn)	none
Cc1nc2c(=O)oc3ccccc3c2n1-c1ccccc1	none
CCOC(=O)Cc1csc(NC(=O)c2ccoc2C)n1	none
Cc1cc(N=CC2=C(O)CC(C)(C)CC2=O)no1	none
CCN(CC)c1ccc(NC(=O)c2ccco2)cc1	none
CCOC(=O)CCCNS(=O)(=O)c1c(C)ccc2nsnc12	none
Cc1ccc(NC(=O)Nc2cccs2)cc1	RORA act 54 (no result: JNK3 inh)
CC(C)Sc1nnc(Nc2ccccc2)s1	SF1 activator 106
O/N=C1/CCCCC1c1ccccn1 (stereo not drawn)	none
COc1ccc(-c2cc3nc(C)cc(NCCO)n3n2)cc1	none
O=C(O)CCN=C1CCCc2ccccc2N1	none
COc1ccc(-c2nnc(SCC(=O)N3CCOCC3)o2)cc1OC	none
CC(=O)Nc1ccc(NC(=O)c2ccco2)cc1	none
O=C(Nc1sc2c(c1C(=O)O)CCCCC2)c1ccco1	RORA act 62.5, SF1 activator 57.4
Cc1ccc(-c2nc(C#N)c(NCc3ccco3)o2)cc1	RORA act 88.7 (not shown: BAP1 block)
COc1ccc(NC(=O)c2ccc(CN3CCN(c4ccccc4)CC3)cc2)cc1	none
Cc1nc2nc(-c3cccs3)cn2nc1C	RORA act 53.2
CN(C)c1ccc(C2=NOC(CN3C(=O)c4ccccc4S3(=O)=O)C2)cc1 (stereo not drawn)	RORA act 60 (no result: Ec RNAP inh)

Screening results as filed in PubChem.
